Screening data (PubChem)
The list is not random: actives were taken first. Their share in the collection is about 3.7%.
FGF22 binding = FGF22 (human) thermal shift binding; Q9HCT0; recombinant FGF22 thermal shift, SYPRO orange fluorescence; percent of sucrose octasulfate shift, DMSO zero; activity (Tm shift, normalised), % at 9.99 µM; 340,000 compounds, 1.5% hits;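 active = mean Tm shift, scaled 0 neutral to 100 positive control, at about 1.3% or above, every replicate too, limit read from the data; inconclusive = no clear call, values can overlap the other calls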
DENV2 CPE = inhibitors of DENV2 cytopathic effect; CPE inhibition, % at 9.99 µM; DENV2-infected cells, cytopathic effect rescue, plate reader; 350,000 compounds, 1.7% hits; in the data active = CPE inhibition above about 20%, passing the limit was not always enough; inconclusive = no clear call, values can overlap the other calls; tested in BHK-21 cells
ERAP1 inh = blocks human ERAP1 aminopeptidase activity; recombinant ERAP1, Leu-AMC fluorescence, 60 min; Q9NZ08; 340,000 compounds, 0.15% hits; inhibition, % at 10.7 µM;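 active = mean replicate inhibition of at least 30%, or all replicates individually reaching that 30% level; inactive = mean below 30% and not every replicate reaching it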
Target sequence (Q9NZ08 whole entry, looked up): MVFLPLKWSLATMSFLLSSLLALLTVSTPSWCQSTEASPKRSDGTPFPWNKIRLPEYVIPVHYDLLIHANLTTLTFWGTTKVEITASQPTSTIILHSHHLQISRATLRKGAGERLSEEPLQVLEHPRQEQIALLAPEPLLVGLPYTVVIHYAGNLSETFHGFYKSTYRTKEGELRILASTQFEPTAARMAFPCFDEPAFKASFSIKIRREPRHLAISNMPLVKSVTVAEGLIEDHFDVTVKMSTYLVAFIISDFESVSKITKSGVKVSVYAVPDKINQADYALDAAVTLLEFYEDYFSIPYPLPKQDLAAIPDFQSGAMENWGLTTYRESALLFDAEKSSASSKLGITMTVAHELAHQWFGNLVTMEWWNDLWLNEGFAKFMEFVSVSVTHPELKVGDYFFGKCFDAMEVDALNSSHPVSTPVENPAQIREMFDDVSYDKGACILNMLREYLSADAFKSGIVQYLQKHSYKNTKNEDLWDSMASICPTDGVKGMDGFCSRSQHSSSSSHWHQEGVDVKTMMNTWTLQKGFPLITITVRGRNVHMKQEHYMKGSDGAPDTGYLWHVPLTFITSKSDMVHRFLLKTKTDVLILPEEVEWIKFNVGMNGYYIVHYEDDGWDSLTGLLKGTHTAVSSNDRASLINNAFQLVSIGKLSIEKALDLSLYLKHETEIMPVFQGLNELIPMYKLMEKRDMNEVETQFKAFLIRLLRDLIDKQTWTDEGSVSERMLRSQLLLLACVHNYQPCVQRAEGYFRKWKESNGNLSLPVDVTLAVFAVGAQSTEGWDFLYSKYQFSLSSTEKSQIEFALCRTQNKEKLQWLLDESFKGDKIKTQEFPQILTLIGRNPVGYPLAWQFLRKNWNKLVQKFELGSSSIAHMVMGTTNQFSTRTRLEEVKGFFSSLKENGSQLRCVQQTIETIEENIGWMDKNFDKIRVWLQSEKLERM
E-selectin induc = E-selectin induction on HUVECs; HUVEC E-selectin immunofluorescence imaging; normalized: neutral wells 0, TNF-alpha wells 100; activation, % at 7.58 µM; 260,000 compounds, 0.37% hits;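 active = mean E-selectin-positive cell signal at least 10% of the positive control, reached in at least 60% of replicates, without over 20% cell loss; inconclusive = no rule given, readout overlaps actives, possibly toxicity-flagged; inactive = the rest, including those meeting only one limit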
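Test system: HUVEC | Signal: Immunofluorescence imaging | Read-out: Percent E-selectin-positive cells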
CFTR F508del cor = CFTR F508del correction in bronchial cells; CFBE cells, YFP halide quenching; stimulated with forskolin plus potentiator P3; % fluorescence drop versus neutral controls; activity (quench increase), % at 7.58 µM; 350,000 compounds, 0.36% hits; AID 720511;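 active = mean added fluorescence quench of at least 8% versus neutral control, with both replicates also reaching 8%; inconclusive = only one of the mean or replicate conditions met; inactive = mean below 8% and not both replicates reaching 8%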;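 note: cells transiently co-express mutant CFTR-F508del with the halide-sensitive YFP; corrector assay measuring rescue of mutant channel to the surface after 24 h compound exposure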
Large screens that a line does not name were inactive; ! = not active in a repeat.

CCCN1C[C@H](C)[C@H](OC)CN(C)C(=O)c2ccc(NC(=O)c3cnccn3)cc2OC[C@@H]1C	none
O=C(O)C1C(c2ccccc2)=C1c1ccc(Br)cc1 (configuration not stated)	FGF22 binding 43.1
CCNC(=O)Cn1c(=O)c2c(ncn2Cc2ccccc2)n(Cc2ccccc2)c1=O	none (no result: DENV2 CPE, E-selectin induc)
COCC(=O)N1[C@H](CO)[C@H](c2ccccc2-c2ccccc2)[C@@H]1C#N	DENV2 CPE 45
C[C@@H]1CN([C@@H](C)CO)C(=O)c2cc(-c3cccc(C(=O)N(C)C)c3)cnc2O[C@@H]1CN(C)S(=O)(=O)c1ccccc1	none
CC(C)NC(=O)Nc1ccc2c(c1)C(=O)N([C@@H](C)CO)C[C@@H](C)[C@H](CN(C)C(=O)CCCN(C)C)OCCCC[C@H](C)O2	none (no result: FGF22 binding, DENV2 CPE, ERAP1 inh)
CC(C)Oc1cc(O)c2c(=O)c(-c3ccc(O)cc3)coc2c1	E-selectin induc 114.5
COc1ccc2c3c([nH]c2c1)[C@H](CO)N(Cc1cccc(Cl)c1)CC31CN(C(C)=O)C1	none
COc1ccccc1C1CC(c2ccccc2)=NN1S(=O)(=O)c1ccccc1 (configuration not stated)	none (no result: ERAP1 inh)
COc1cccc(-c2ccc(C3[C@@H]4CN(S(=O)(=O)c5ccccc5C)C[C@H]3N4)cc2)c1 (some centres not stated)	none (no result: FGF22 binding)
O=C(C[C@@H]1C[C@@H]2c3cc(NC(=O)Nc4ccc(C(F)(F)F)cc4)ccc3O[C@@H]2[C@@H](CO)O1)NCC1CC1	none
COC(=O)C1=C(C)NC(C)=C(C(=O)OC)C1C(=O)OCC(=O)N1c2ccccc2CC1C (configuration not stated)	ERAP1 inh 48.4
COc1cccc(NC(=O)N[C@@H]2C=C[C@@H](CC(=O)N3CCOCC3)O[C@@H]2CO)c1	none (no result: FGF22 binding)
COc1ccc(S(=O)(=O)N(C)C[C@@H]2Oc3ccc(NC(=O)CCC(F)(F)F)cc3CC(=O)N([C@@H](C)CO)C[C@@H]2C)cc1	DENV2 CPE 42
CN1CCN(Cc2cc(Cl)c3cccnc3c2OC(=O)c2cccs2)CC1	none (no result: FGF22 binding, DENV2 CPE, ERAP1 inh, CFTR F508del cor)
C[C@@H]1CN([C@H](C)CO)S(=O)(=O)c2ccc(C#CC3CCCC3)cc2O[C@@H]1CN(C)C(=O)c1cccc(F)c1	none (no result: FGF22 binding, DENV2 CPE, ERAP1 inh)
CC1Cc2ccccc2N1C(=O)COC(=O)c1ccc(O)cc1 (configuration not stated)	none
CC(=O)n1cc([C@@H]2C=C(C(=O)NCc3ccccc3)O[C@H](OCc3ccc(CO)cc3)C2)c2ccccc21	DENV2 CPE 44.6!
Cc1cccnc1	DENV2 CPE 21.5 (no result: E-selectin induc)
C[C@H]1CCCCO[C@@H](CN(C)C(=O)Nc2ccc(C(F)(F)F)cc2)[C@@H](C)CN([C@@H](C)CO)C(=O)c2cc(NC(=O)Cc3ccccc3)ccc2O1	none (no result: ERAP1 inh)
COc1ccc(-c2coc3cc(O)cc(O)c3c2=O)cc1	FGF22 binding 2.2
COCC(=O)Nc1ccc2c(c1)C(=O)N(C)C[C@@H](OC)[C@H](C)CN(Cc1cc(-c3ccccc3)on1)[C@H](C)CO2	none
Cc1ccc2nsnc2c1NC(=O)c1ccc([N+](=O)[O-])cc1	FGF22 binding 43 (no result: E-selectin induc)
COc1ccc(OC)c(NC(=O)CSc2nnnn2C)c1	FGF22 binding 43.2 (no result: E-selectin induc)
Oc1ccccc1/C=N/[n+]1ccccc1	ERAP1 inh 97 (no result: E-selectin induc)
C[C@@H]1CCCCO[C@@H](CN(C)Cc2ccc(C(F)(F)F)cc2)[C@@H](C)CN([C@H](C)CO)C(=O)c2cc(NC(=O)C3CCCCC3)ccc2O1	DENV2 CPE 31 (no result: ERAP1 inh)
CCC(=O)N1[C@H](C(=O)N2CCCCC2)[C@@H](CO)[C@@H]2Cn3c(ccc(-c4cccc(F)c4)c3=O)[C@@H]21	none (no result: FGF22 binding)
Oc1ccc2ccccc2c1C=NNc1ccccn1	CFTR F508del cor 9.7
COc1ccc(S(=O)(=O)N(C)C[C@@H]2Oc3ccc(NC(=O)CCCN(C)C)cc3C(=O)N([C@H](C)CO)C[C@@H]2C)cc1	none
O=C(C[C@H]1C[C@H]2c3cc(NC(=O)Nc4ccccc4F)ccc3O[C@H]2[C@H](CO)O1)NC1CCCC1	DENV2 CPE 20
C[C@@H]1CN([C@@H](C)CO)C(=O)c2cc(N(C)C)ccc2O[C@@H](C)CCCCO[C@H]1CN(C)Cc1ccc2c(c1)OCO2	none
CC(C)CC(NC(=O)CC12CC3CC(CC(C3)C1)C2)C(=O)NC1=NCCS1 (configuration not stated)	FGF22 binding 43 (no result: E-selectin induc)
CC(=O)OCC1OC(n2ncc(=O)n(Cc3ccccc3)c2=O)C(OC(C)=O)C1OC(C)=O (configuration not stated)	none (no result: E-selectin induc)
C[C@H]1CN([C@@H](C)CO)C(=O)c2cc(/C=C/c3ccccc3)cnc2O[C@@H]1CN(C)C(=O)c1ccccc1	none
COc1ccc2c3c([nH]c2c1)[C@H](CO)N(S(=O)(=O)c1ccccc1)CC31CCN(C)CC1	none
